Measurements taken from ChEMBL document CHEMBL5136962, “Synthesis and immunological evaluation of N-acyl modified Globo H derivatives as anticancer vaccine candidates” (RSC Med Chem, 2021).
Calls of active or inactive are those of the source.

Tests used:
[1] = tested on: Mus musculus; experiment: (§1) Induction of antigen-specific immunogenicity in pathogen free Balb/c mouse assessed as increase in IgG1 antibody titer production against modified Globo H antigen at 2 ug, IM administered 4 times at biweekly interval measured 14 days post fourth vaccination in presence of 2 ug glycolipid adjuvant C34 by ELISA; type: functional, organism-based; details: dose 2.0 µg, time 14.0 day
[2] = tested on: Mus musculus; experiment: as §1, with “native” for “modified”, “13” for “14”, “third” for “fourth”; type: functional, organism-based; details: dose 2.0 µg, time 13.0 day
Procedure, shortened: (§2)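 Six female Balb/c mice per group received CRM197 glycoconjugate (2 μg carbohydrate antigen) with C34 adjuvant (2 μg) intramuscularly, four times at two-week intervals. Pooled group sera were tested for IgG subclasses by ELISA on plates coated with the unmodified Globo H–BSA conjugate (G0-BSA).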

[3] = tested on: Mus musculus; experiment: as §1, with “native” for “modified”; type: functional, organism-based; details: dose 2.0 µg, time 14.0 day; procedure, shortened: as §2
[4] = tested on: Globohexaosylceramide; experiment: Binding affinity to globo H antigen in human MCF7 cells using mouse sera induced by compound immunization and 14 days post fourth vaccination measured after 30 mins by FITC-conjugated antibody based flow cytometry; type: cell-based; details: time 14.0 day
Procedure, shortened: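 Immune sera from vaccinated mice were incubated with Globo H-positive MCF-7 human breast cancer cells. Binding of serum antibodies to the cells was measured by flow cytometry.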

[5] = tested on: MCF7; experiment: Induction of complement-dependent cytotoxicity against human MCF7 cells assessed as increase in cell lysis using mouse sera induced by compound immunization and 14 days post fourth vaccination measured after 1 hr by LDH release assay; type: functional, cell-based; details: time 14.0 day
Procedure, shortened: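 Complement-dependent cytotoxicity on MCF-7 cells used pooled sera collected after the 4th vaccination, diluted 1:10. Percent lysis was read by LDH release, with three wells per measurement. Values are mean ± SEM of three independent experiments, compared by one-way ANOVA.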

Measured: Activity

C[C@@H]1O[C@@H](O[C@H]2[C@H](O[C@H]3[C@@H](O)[C@@H](CO)O[C@@H](O[C@H]4[C@@H](O)[C@@H](CO)O[C@H](O[C@@H]5[C@H](O)[C@@H](O)[C@H](O[C@H]6[C@H](O)[C@@H](O)[C@H](OCCCCCN)O[C@@H]6CO)O[C@@H]5CO)[C@@H]4O)[C@@H]3NC(=O)C(F)F)O[C@H](CO)[C@H](O)[C@@H]2O)[C@@H](O)[C@H](O)[C@@H]1O
active: all assays above

CC(=O)N[C@H]1[C@H](O[C@H]2[C@@H](O)[C@@H](CO)O[C@H](O[C@@H]3[C@H](O)[C@@H](O)[C@H](O[C@H]4[C@H](O)[C@@H](O)[C@H](OCCCCCN)O[C@@H]4CO)O[C@@H]3CO)[C@@H]2O)O[C@H](CO)[C@H](O)[C@@H]1O[C@@H]1O[C@H](CO)[C@H](O)[C@H](O)[C@H]1O[C@@H]1O[C@@H](C)[C@@H](O)[C@@H](O)[C@@H]1O
not listed: [5]
active: all other assays above

C[C@@H]1O[C@@H](O[C@H]2[C@H](O[C@H]3[C@@H](O)[C@@H](CO)O[C@@H](O[C@H]4[C@@H](O)[C@@H](CO)O[C@H](O[C@@H]5[C@H](O)[C@@H](O)[C@H](O[C@H]6[C@H](O)[C@@H](O)[C@H](OCCCCCN)O[C@@H]6CO)O[C@@H]5CO)[C@@H]4O)[C@@H]3NC(=O)C(F)(F)F)O[C@H](CO)[C@H](O)[C@@H]2O)[C@@H](O)[C@H](O)[C@@H]1O
active: all assays above
